This is an account of results in the array DNA melting data of Ke et al. (doi:10.1101/2024.01.08.574731).

Series [1] in a line: melting temperature; fluorescence melt of hairpins on a sequencing array, two-state fit, raised by 9.35 °C to match UV melts. Conditions: sodium 0.088 M. In outline: (§1)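 Bootstrapped two-state fits yielded melting temperature and folding enthalpy for library hairpins. Cy3 fluorescence, with annealed Cy3 and quencher oligos, was imaged on a sequenced MiSeq flow cell in 50 mM Na-HEPES pH 8.0, 25 mM NaCl in 2.5 °C steps up to 60 °C, and normalised to pre-quench Cy3 and to control constructs. Four replicates were combined by inverse variance, and fitted temperatures were raised by 9.35 °C to match UV melts.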

Series [2] is described as follows: folding enthalpy; higher = less favourable; fluorescence melt of hairpins on a sequencing array, two-state fit. Conditions: sodium 0.088 M. The essentials:
as §1

In the case of GCGACAGGAAACTGCCAC (.(.(((....))).).), the Tm in series [1] was determined as 20.6 °C. The folding enthalpy in series [2] is -9.04 kcal/mol.
As for GCGACATCGAAAGATCGC (((..(((....)))))), the Tm in series [1] came out at 45.9 °C. Moreover, the folding enthalpy in series [2] is -26.7 kcal/mol.
In the case of GCGACATTCGC ((((...)))), the Tm in series [1] was determined as 52.3 °C. In series [2], the folding enthalpy was -14 kcal/mol.
For GCGACCCATCGC ((((....)))), in that order: 52.2 °C and -19.5 kcal/mol.
For GCGACCGAAAGGTACGC ((((((....))).))) the same measures were 58.1 °C and -23.8 kcal/mol.
For GCGACCGAAAGGTCCCGC ((((((....)))..))), in that order: 42.1 °C and -13.3 kcal/mol.
Turning to GCGACCGAAAGGTGTCGC ((((((....)))..))), in series [1], the Tm was 59 °C. Moreover, the folding enthalpy in series [2] is -35.5 kcal/mol.
Regarding GCGACCGAAAGGTTACGC ((((((....)))..))), the Tm in series [1] was 50 °C. The folding enthalpy in series [2] is -26.6 kcal/mol.
For GCGACCGCTCGC ((((....)))), in that order: 48.1 °C and -17.3 kcal/mol.
Regarding GCGACCGGAAACGGCCGC (((.(((....))).))), in series [1], the Tm stood at 65.1 °C. Also, the folding enthalpy in series [2] is -25.9 kcal/mol.
For GCGACCGGAAACGGTCAC (.(((((....))))).) the same measures were 51.4 °C and -12.3 kcal/mol.
Turning to GCGACGATCGC ((((...)))), the Tm in series [1] came to 42.4 °C. For the same sequence, in series [2], the folding enthalpy is -13.6 kcal/mol.
For GCGACGCGAAAGCACCGC (((..((....))..))) the same measures were 55.8 °C and -19.7 kcal/mol.
On to GCGACGCGAAAGCATAGC ((.(.((....)).).)), for which the Tm in series [1] amounted to 62.7 °C. Further, in series [2], the folding enthalpy is -18.8 kcal/mol.
Regarding GCGACGCGAAAGCGATGC ((..(((....)))..)), the Tm in series [1] was determined as 61.8 °C. Further, the folding enthalpy in series [2] was -24.1 kcal/mol.
With GCGACGCGAAAGCTTTGC ((.(.((....)).).)), the Tm in series [1] came to 44.7 °C. In series [2], the folding enthalpy is -18.6 kcal/mol.
For GCGACGCTTCGC ((((....)))), in that order: 55.7 °C and -14.7 kcal/mol.
For the sequence GCGACGGGAAACCATCGC ((((.((....)).)))), the Tm in series [1] was 51.4 °C. Also, the folding enthalpy in series [2] is -45.5 kcal/mol.
In the case of GCGACTGGAAACAGCCAC (.(.(((....))).).), in series [1], the Tm was 27.7 °C. In series [2], the folding enthalpy is -12.2 kcal/mol.
For GCGACTGGAAACGGTCGC (((((.(....).))))), in that order: 64.7 °C and -46.3 kcal/mol.
On to GCGACTGGTCGC ((((....)))), for which the Tm in series [1] was found to be 60.3 °C. Also, the folding enthalpy in series [2] was -38.1 kcal/mol.
On to GCGAGACCGAAAGGTCGC (((..(((....)))))), for which the Tm in series [1] amounted to 59.1 °C. For the same sequence, the folding enthalpy in series [2] is -10.3 kcal/mol.
Regarding GCGAGACCTCGC ((((....)))), the Tm in series [1] stood at 56.5 °C. In addition, the folding enthalpy in series [2] is -13.8 kcal/mol.
For GCGAGACGAAAGTCCCGC (((.(((....))).))) the same measures were 59 °C and -35.6 kcal/mol.
Take GCGAGACGTCGC ((((....)))): the Tm in series [1] amounted to 52.9 °C. For the same sequence, the folding enthalpy in series [2] was -8.79 kcal/mol.
For GCGAGAGCGAAAGCTCGC (((..(((....)))))) the same measures were 65.6 °C and -9.94 kcal/mol.
Regarding GCGAGCATTCGC ((((....)))), the Tm in series [1] is 57.1 °C. Further, the folding enthalpy in series [2] is -27.1 kcal/mol.
Regarding GCGAGCCATCGC ((((....)))), the Tm in series [1] was determined as 57.2 °C. Moreover, the folding enthalpy in series [2] was -28.4 kcal/mol.
Take GCGAGCGAAAGCTGGCGC ((((((....)))..))): the Tm in series [1] was 68.7 °C. The folding enthalpy in series [2] is -25 kcal/mol.
With GCGAGCGAAAGCTTCCGC ((((((....)))..))), the Tm in series [1] is 44.2 °C. Further, in series [2], the folding enthalpy was -16.6 kcal/mol.
Take GCGAGCGATCGC ((((....)))): the Tm in series [1] is 53.5 °C. In addition, the folding enthalpy in series [2] is -25.3 kcal/mol.
As for GCGAGCGCTCGC ((((....)))), the Tm in series [1] came out at 65 °C. For the same sequence, the folding enthalpy in series [2] was -46.8 kcal/mol.
For GCGAGCGGAAACGCTCAC (.(((((....))))).) the same measures were 50.6 °C and -12.3 kcal/mol.
Consider GCGAGCGTTCGC ((((....)))), for which, in series [1], the Tm worked out at 49 °C. Moreover, the folding enthalpy in series [2] was -14.2 kcal/mol.
Turning to GCGAGGAATCGC ((((....)))), in series [1], the Tm was determined as 54.6 °C. Moreover, the folding enthalpy in series [2] is -20.5 kcal/mol.
GCGAGGCGAAAGCAACGC (((..((....))..))): the Tm in series [1] was determined as 61.8 °C. Also, the folding enthalpy in series [2] is -21.6 kcal/mol.
For GCGAGGCGAAAGCAGCGC (((..((....))..))) the same measures were 68.9 °C and -29.9 kcal/mol.
GCGAGGCGAAAGCTTGGC ((.(.((....)).).)): the Tm in series [1] is 46.1 °C. Besides, in series [2], the folding enthalpy is -12.1 kcal/mol.
Take GCGAGGCGAAAGCTTTGC ((.(.((....)).).)): the Tm in series [1] came to 51.5 °C. Besides, in series [2], the folding enthalpy was -20.3 kcal/mol.
For GCGAGGCTTCGC ((((....)))), in that order: 66.7 °C and -17.9 kcal/mol.
As for GCGAGGGTCGC ((((...)))), the Tm in series [1] was 62 °C. Moreover, the folding enthalpy in series [2] is -7.26 kcal/mol.
For the sequence GCGAGGTGTCGC ((((....)))), the Tm in series [1] came out at 65.7 °C. In series [2], the folding enthalpy is -5.64 kcal/mol.
GCGAGTAATCGC ((((....)))): in series [1], the Tm was 58.6 °C. Also, the folding enthalpy in series [2] is -20.9 kcal/mol.
Turning to GCGAGTCCTCGC ((((....)))), in series [1], the Tm came out at 56.2 °C. In addition, the folding enthalpy in series [2] was -30.2 kcal/mol.
Consider GCGAGTCGAAAGACACGC (((.(((....))).))), for which the Tm in series [1] amounted to 66.6 °C. Further, the folding enthalpy in series [2] is -38.4 kcal/mol.
For GCGAGTGGAAACACTCAC (.(((((....))))).), in that order: 45.7 °C and -14 kcal/mol.
For GCGAGTGGAAACGTTCGC ((((..(....)..)))), in that order: 45.5 °C and -24.6 kcal/mol.
With GCGAGTTGTCGC ((((....)))), in series [1], the Tm amounted to 50.9 °C. Also, the folding enthalpy in series [2] was -15.5 kcal/mol.
Turning to GCGATACCTCGC ((((....)))), the Tm in series [1] was determined as 51.4 °C. Also, the folding enthalpy in series [2] was -24.9 kcal/mol.
Turning to GCGATAGGTCGC ((((....)))), the Tm in series [1] turned out to be 51.4 °C. Further, the folding enthalpy in series [2] was -24.5 kcal/mol.
For GCGATATCTCGC ((((....)))), the Tm in series [1] was found to be 48.5 °C. The folding enthalpy in series [2] is -20.5 kcal/mol.
As to GCGATATGTCGC ((((....)))), the Tm in series [1] turned out to be 55 °C. Moreover, in series [2], the folding enthalpy was -26.4 kcal/mol.
For GCGATCAATCGC ((((....)))), the Tm in series [1] stood at 51.1 °C. In series [2], the folding enthalpy was -24.9 kcal/mol.
Consider GCGATCACTCGC ((((....)))), for which the Tm in series [1] was determined as 47.2 °C. In addition, in series [2], the folding enthalpy is -26 kcal/mol.
As to GCGATCAGTCGC ((((....)))), the Tm in series [1] was determined as 49.3 °C. The folding enthalpy in series [2] is -23.2 kcal/mol.
Turning to GCGATCCGAAAGGAACGC (((.(((....))).))), in series [1], the Tm came out at 66.8 °C. Further, the folding enthalpy in series [2] was -40 kcal/mol.
Take GCGATCGAAAGATTGCGC ((((((....)))..))): in series [1], the Tm amounted to 57.2 °C. For the same sequence, in series [2], the folding enthalpy was -39.6 kcal/mol.
With GCGATCGCTCGC ((((....)))), in series [1], the Tm was found to be 49.6 °C. Moreover, the folding enthalpy in series [2] is -24.2 kcal/mol.
As for GCGATCTGTCGC ((((....)))), the Tm in series [1] was 51.6 °C. Also, the folding enthalpy in series [2] was -33.5 kcal/mol.
For the sequence GCGATGCGAAAGCAATGC ((..(((....)))..)), the Tm in series [1] amounted to 53.1 °C. Besides, the folding enthalpy in series [2] was -18.2 kcal/mol.
For the sequence GCGATGCGAAAGCAGGGC ((..(((....)))..)), in series [1], the Tm amounted to 61.4 °C. The folding enthalpy in series [2] is -20.4 kcal/mol.
Turning to GCGATGCGAAAGCGTTGC ((.(.((....)).).)), the Tm in series [1] was 57.2 °C. Besides, in series [2], the folding enthalpy is -25.9 kcal/mol.
Regarding GCGATTAATCGC ((((....)))), in series [1], the Tm turned out to be 56.1 °C. In addition, the folding enthalpy in series [2] is -29.4 kcal/mol.
For GCGATTCGAAAGAACGC (((.(((....)))))), in that order: 52.8 °C and -30.2 kcal/mol.
For GCGATTGATCGC ((((....)))), the Tm in series [1] was found to be 53.1 °C. Further, in series [2], the folding enthalpy is -31.5 kcal/mol.
For GCGATTGGAAACAATCAC (.(((((....))))).), in that order: 40 °C and -19.7 kcal/mol.
As to GCGATTGGAAACAATCGC (((((((....))))))), in series [1], the Tm is 69 °C. For the same sequence, in series [2], the folding enthalpy was -39.5 kcal/mol.
On to GCGATTGGAAACAGTCGC ((((.((....)).)))), for which the Tm in series [1] came to 54.2 °C. Also, the folding enthalpy in series [2] is -42 kcal/mol.
In the case of GCGATTGGAAACGATCGC (((((.(....).))))), the Tm in series [1] was 56.4 °C. For the same sequence, the folding enthalpy in series [2] is -49 kcal/mol.
As to GCGCAAACGAAAGTTCGC (((..(((....)))))), in series [1], the Tm turned out to be 46.7 °C. Besides, the folding enthalpy in series [2] was -22.6 kcal/mol.
GCGCACGAAAGTGTTCGC ((((((....)))..))): in series [1], the Tm is 48.2 °C. In addition, the folding enthalpy in series [2] is -22.1 kcal/mol.
As to GCGCACGGAAACGTGCAC (.(((((....))))).), the Tm in series [1] came out at 52.2 °C. In addition, the folding enthalpy in series [2] was -10.1 kcal/mol.
GCGCAGCGAAAGCAACGC (((..((....))..))): the Tm in series [1] was found to be 49.6 °C. In addition, the folding enthalpy in series [2] is -10.2 kcal/mol.
Consider GCGCAGCGAAAGCAGTGC ((.(.((....)).).)), for which, in series [1], the Tm amounted to 54.4 °C. Also, the folding enthalpy in series [2] is -12 kcal/mol.
For GCGCAGCGAAAGCGACGC (((..((....))..))) the same measures were 57.6 °C and -15.8 kcal/mol.
For GCGCAGCGAAAGCGCCGC (((..((....))..))) the same measures were 59.4 °C and -13.1 kcal/mol.
For GCGCAGCGAAAGCGGGGC ((.(.((....)).).)), in series [1], the Tm is 57.6 °C. Also, the folding enthalpy in series [2] is -14.3 kcal/mol.
